ChEMBL document CHEMBL1671617, “Correlation of antimicrobial resistance with beta-lactamases, the OmpA-like porin, and efflux pumps in clinical isolates of Acinetobacter baumannii endemic to New York City” (2008)
≈ marks a conversion by molar mass, not a printed value.

Tests used:
Type in all cases: functional
Acinetobacter baumannii [1] = experiment: Antimicrobial activity against ISAba1 linked with the blaOXA-51-type beta-lactamase harboring Acinetobacter baumannii alpha clonal group isolate 1 expressing ampC, ompA, adeB, adeM by agar dilution method
Outline: (§1)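 MICs were determined by agar dilution on Mueller-Hinton agar against multidrug-resistant clinical A. baumannii isolates from endemic regional ribotypes, with species confirmed by ribotyping. Selected agents were also tested with and without the efflux inhibitor NMP, fixed at 100 μg/ml in the agar. Meropenem was tested with and without clavulanic acid at 4 μg/ml. A fourfold or greater MIC drop with the additive was scored as significant.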

Acinetobacter baumannii [2] = experiment: Antimicrobial activity against Acinetobacter baumannii alpha clonal group isolate 2 expressing ampC, ompA, adeB, adeM, aacC1, aadA1 by agar dilution method; outline: as §1
Acinetobacter baumannii [3] = experiment: Antimicrobial activity against Acinetobacter baumannii alpha clonal group isolate 3 expressing ampC, ompA, adeB, adeM, aacC1, aadA1 by agar dilution method; outline: as §1
Acinetobacter baumannii [4] = experiment: Antimicrobial activity against Acinetobacter baumannii alpha clonal group isolate 4 expressing ampC, ompA, adeB, adeM, aacC1, aadA1 by agar dilution method; outline: as §1
Acinetobacter baumannii [5] = experiment: Antimicrobial activity against Acinetobacter baumannii alpha clonal group isolate 5 expressing ampC, ompA, adeB, adeM, aacC1, aadA1 by agar dilution method; outline: as §1
Acinetobacter baumannii [6] = experiment: Antimicrobial activity against ISAba1 linked with the blaOXA-51-type beta-lactamase harboring Acinetobacter baumannii alpha clonal group isolate 6 expressing ampC, ompA, adeB, adeM, aacC1, aadA1 by agar dilution method; outline: as §1
Acinetobacter baumannii [7] = experiment: Antimicrobial activity against ISAba1 linked with the blaOXA-51-type beta-lactamase harboring Acinetobacter baumannii alpha clonal group isolate 7 expressing ampC, ompA, adeB, adeM, blaSHV-5 by agar dilution method; outline: as §1
Acinetobacter baumannii [8] = experiment: Antimicrobial activity against ISAba1 linked with the blaOXA-51-type beta-lactamase harboring Acinetobacter baumannii alpha clonal group isolate 8 expressing ampC, ompA, adeB, adeM, aacC1, aadA1 by agar dilution method; outline: as §1
Acinetobacter baumannii [9] = experiment: Antimicrobial activity against ISAba1 linked with the blaOXA-51-type beta-lactamase harboring Acinetobacter baumannii beta clonal group isolate 9 expressing ampC, ompA, adeB, adeM by agar dilution method; outline: as §1
Acinetobacter baumannii [10] = experiment: Antimicrobial activity against ISAba1 linked with the blaOXA-51-type beta-lactamase harboring Acinetobacter baumannii beta clonal group isolate 10 expressing ompA, adeB, adeM, aacA4, blaSHV-5 by agar dilution method; outline: as §1
Acinetobacter baumannii [11] = experiment: Antimicrobial activity against ISAba1 linked with the blaOXA-51-type beta-lactamase harboring Acinetobacter baumannii beta clonal group isolate 11 expressing ompA, adeB, adeM, blaSHV-5 by agar dilution method; outline: as §1
Acinetobacter baumannii [12] = experiment: Antimicrobial activity against ISAba1 linked with the blaOXA-51-type beta-lactamase harboring Acinetobacter baumannii beta clonal group isolate 12 expressing ompA, adeB, adeM, aacA4, aacC2, blaSHV-5 by agar dilution method; outline: as §1
Acinetobacter baumannii [13] = experiment: Antimicrobial activity against ISAba1 linked with the blaOXA-51-type beta-lactamase harboring Acinetobacter baumannii beta clonal group isolate 13 expressing ompA, adeB, adeM, aacA4, blaSHV-5 by agar dilution method; outline: as §1
Acinetobacter baumannii [14] = experiment: Antimicrobial activity against ISAba1 linked with the blaOXA-51-type beta-lactamase harboring Acinetobacter baumannii beta clonal group isolate 14 expressing ompA, adeB, adeM, aacA4, blaSHV-5 by agar dilution method; outline: as §1
Acinetobacter baumannii [15] = experiment: Antimicrobial activity against ISAba1 linked with the blaOXA-51-type beta-lactamase harboring Acinetobacter baumannii beta clonal group isolate 15 expressing ompA, adeB, adeM, aacA4, blaSHV-5 by agar dilution method; outline: as §1
Acinetobacter baumannii [16] = experiment: Antimicrobial activity against ISAba1 linked with the blaOXA-51-type beta-lactamase harboring Acinetobacter baumannii beta clonal group isolate 16 expressing ompA, adeB, adeM, aacA4, blaSHV-5 by agar dilution method; outline: as §1
Acinetobacter baumannii [17] = experiment: Antimicrobial activity against ISAba1 linked with the blaOXA-51-type beta-lactamase harboring Acinetobacter baumannii beta clonal group isolate 17 expressing ompA, adeB, adeM, aacA4, blaSHV-5 by agar dilution method; outline: as §1
Acinetobacter baumannii [18] = experiment: Antimicrobial activity against ISAba1 linked with the blaOXA-51-type beta-lactamase harboring Acinetobacter baumannii beta clonal group isolate 18 expressing ompA, adeB, adeM, aacA4, blaSHV-5 by agar dilution method; outline: as §1
Acinetobacter baumannii [19] = experiment: Antimicrobial activity against ISAba1 linked with the blaOXA-51-type beta-lactamase harboring Acinetobacter baumannii zeta clonal group isolate 19 expressing ampC, ompA, adeB, adeM, aacC2 by agar dilution method; outline: as §1
Acinetobacter baumannii [20] = experiment: Antimicrobial activity against ISAba1 linked with the blaOXA-51-type beta-lactamase harboring Acinetobacter baumannii zeta clonal group isolate 20 expressing ampC, ompA, adeB, adeM, aacC2 by agar dilution method; outline: as §1
Acinetobacter baumannii [21] = experiment: Antimicrobial activity against ISAba1 linked with the blaOXA-51-type beta-lactamase harboring Acinetobacter baumannii zeta clonal group isolate 21 expressing ampC, ompA, adeB, adeM, aacC2, blaSHV-5 by agar dilution method; outline: as §1
Acinetobacter baumannii [22] = experiment: Antimicrobial activity against ISAba1 linked with the blaOXA-51-type beta-lactamase harboring Acinetobacter baumannii zeta clonal group isolate 22 expressing ampC, ompA, adeB, adeM, aadA1, aacA4, aacC2, blaSHV-5 by agar dilution method; outline: as §1
Acinetobacter baumannii [23] = experiment: Antimicrobial activity against ISAba1 linked with the blaOXA-51-type beta-lactamase harboring Acinetobacter baumannii zeta clonal group isolate 23 expressing ampC, ompA, adeB, adeM, aadA1, aacA4, aacC2, aphA6 by agar dilution method; outline: as §1
Acinetobacter baumannii [24] = experiment: Antimicrobial activity against ISAba1 linked with the blaOXA-51-type beta-lactamase harboring Acinetobacter baumannii zeta clonal group isolate 24 expressing ampC, ompA, adeB, adeM, aadA1, aacA4, aacC2, blaSHV-5 by agar dilution method; outline: as §1
Acinetobacter baumannii [25] = experiment: Antimicrobial activity against ISAba1 linked with the blaOXA-51-type beta-lactamase harboring Acinetobacter baumannii zeta clonal group isolate 25 expressing ampC, ompA, adeB, adeM, aadA1, aacA4, aacC2, blaSHV-5 by agar dilution method; outline: as §1
Acinetobacter baumannii [26] = experiment: Antimicrobial activity against ISAba1 linked with the blaOXA-51-type beta-lactamase harboring Acinetobacter baumannii zeta clonal group isolate 26 expressing ampC, ompA, adeB, adeM, aadA1, aacA4, aacC2, blaSHV-5 by agar dilution method; outline: as §1
Acinetobacter baumannii [27] = experiment: Antimicrobial activity against Acinetobacter baumannii lambda clonal group isolate 27 expressing ampC, ompA, adeB, adeM, aadB, aadA1 by agar dilution method; outline: as §1
Acinetobacter baumannii [28] = experiment: Antimicrobial activity against ISAba1 linked with the blaOXA-51-type beta-lactamase harboring Acinetobacter baumannii lambda clonal group isolate 28 expressing ampC, ompA, adeM, aadB, aadA1 by agar dilution method; outline: as §1
Acinetobacter baumannii [29] = experiment: Antimicrobial activity against ISAba1 linked with the blaOXA-51-type beta-lactamase harboring Acinetobacter baumannii lambda clonal group isolate 29 expressing ampC, ompA, adeM, aadB, aadA1 by agar dilution method; outline: as §1
Acinetobacter baumannii [30] = experiment: Antimicrobial activity against ISAba1 linked with the blaOXA-51-type beta-lactamase harboring Acinetobacter baumannii lambda clonal group isolate 30 expressing ampC, ompA, adeB, adeM, aadB, aadA1 by agar dilution method; outline: as §1
Acinetobacter baumannii [31] = experiment: Antimicrobial activity against Acinetobacter baumannii nu clonal group isolate 31 expressing ampC, ompA, adeB, adeM, aadB, aadA2 by agar dilution method
Outline: (§2)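 Clinical multidrug-resistant A. baumannii isolates from endemic NYC ribotypes, with species identity confirmed by ribotyping. MICs were determined by agar dilution on Mueller-Hinton agar; tobramycin was tested by this method. Agar dilution was also run for selected agents with and without the efflux inhibitor NMP, added to the agar at a fixed 100 μg/ml.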

Acinetobacter baumannii [32] = experiment: Antimicrobial activity against Acinetobacter baumannii nu clonal group isolate 32 expressing ampC, ompA, adeB, adeM, aadB, aadA2 by agar dilution method; outline: as §2
Acinetobacter baumannii [33] = experiment: Antimicrobial activity against Acinetobacter baumannii nu clonal group isolate 33 expressing ampC, ompA, adeB, adeM by agar dilution method; outline: as §1
Acinetobacter baumannii [34] = experiment: Antimicrobial activity against Acinetobacter baumannii nu clonal group isolate 34 expressing ampC, ompA, adeB, adeM by agar dilution method; outline: as §1
Acinetobacter baumannii [35] = experiment: Antimicrobial activity against Acinetobacter baumannii eta clonal group isolate 35 expressing ampC, ompA, adeB, adeM by agar dilution method; outline: as §1
Acinetobacter baumannii [36] = experiment: Antimicrobial activity against Acinetobacter baumannii eta clonal group isolate 36 expressing ampC, ompA, adeB, adeM by agar dilution method; outline: as §1
Acinetobacter baumannii [37] = experiment: Antimicrobial activity against Acinetobacter baumannii unique clonal group isolate 37 expressing ampC, ompA, adeB, adeM by agar dilution method; outline: as §1
Acinetobacter baumannii [38] = experiment: Antimicrobial activity against Acinetobacter baumannii unique clonal group isolate 38 expressing ampC, ompA, adeB, adeM by agar dilution method; outline: as §2
Acinetobacter baumannii [39] = experiment: Antimicrobial activity against Acinetobacter baumannii unique clonal group isolate 39 expressing ampC, ompA, adeM by agar dilution method; outline: as §2
Acinetobacter baumannii [40] = experiment: Antimicrobial activity against ISAba1 linked with the blaOXA-51-type beta-lactamase harboring Acinetobacter baumannii unique clonal group isolate 40 expressing ampC, ompA, adeB, adeM, aadA1, aacA4, aacC2, blaSHV-5 by agar dilution method; outline: as §1

NC[C@H]1O[C@H](O[C@H]2[C@H](O)[C@@H](O[C@H]3O[C@H](CO)[C@@H](O)[C@H](N)[C@H]3O)[C@H](N)C[C@@H]2N)[C@H](N)C[C@@H]1O [TOBRAMYCIN]
MIC (Acinetobacter baumannii [1]): < 0.25 µg/mL
MIC (Acinetobacter baumannii [2]): 0.5 µg/mL (≈ 1.07 µM)
MIC (Acinetobacter baumannii [3]): 0.5 µg/mL (≈ 1.07 µM)
MIC (Acinetobacter baumannii [4]): 0.5 µg/mL (≈ 1.07 µM)
MIC (Acinetobacter baumannii [5]): 0.5 µg/mL (≈ 1.07 µM)
MIC (Acinetobacter baumannii [6]): < 0.25 µg/mL
MIC (Acinetobacter baumannii [7]): 0.5 µg/mL (≈ 1.07 µM)
MIC (Acinetobacter baumannii [8]): 1 µg/mL (≈ 2.14 µM)
MIC (Acinetobacter baumannii [9]): 2 µg/mL (≈ 4.28 µM)
MIC (Acinetobacter baumannii [10]): 16 µg/mL (≈ 34.2 µM)
MIC (Acinetobacter baumannii [11]): 0.5 µg/mL (≈ 1.07 µM)
MIC (Acinetobacter baumannii [12]): > 32 µg/mL
MIC (Acinetobacter baumannii [13]): > 32 µg/mL
MIC (Acinetobacter baumannii [14]): > 32 µg/mL
MIC (Acinetobacter baumannii [15]): > 32 µg/mL
MIC (Acinetobacter baumannii [16]): > 32 µg/mL
MIC (Acinetobacter baumannii [17]): > 32 µg/mL
MIC (Acinetobacter baumannii [18]): > 32 µg/mL
MIC (Acinetobacter baumannii [19]): 4 µg/mL (≈ 8.56 µM)
MIC (Acinetobacter baumannii [20]): 4 µg/mL (≈ 8.56 µM)
MIC (Acinetobacter baumannii [21]): 4 µg/mL (≈ 8.56 µM)
MIC (Acinetobacter baumannii [22]): > 32 µg/mL
MIC (Acinetobacter baumannii [23]): > 32 µg/mL
MIC (Acinetobacter baumannii [24]): > 32 µg/mL
MIC (Acinetobacter baumannii [25]): > 32 µg/mL
MIC (Acinetobacter baumannii [26]): > 32 µg/mL
MIC (Acinetobacter baumannii [27]): 0.5 µg/mL (≈ 1.07 µM)
MIC (Acinetobacter baumannii [28]): 16 µg/mL (≈ 34.2 µM)
MIC (Acinetobacter baumannii [29]): 16 µg/mL (≈ 34.2 µM)
MIC (Acinetobacter baumannii [30]): > 32 µg/mL
MIC (Acinetobacter baumannii [31]): > 32 µg/mL
MIC (Acinetobacter baumannii [32]): > 32 µg/mL
MIC (Acinetobacter baumannii [33]): 1 µg/mL (≈ 2.14 µM)
MIC (Acinetobacter baumannii [34]): 1 µg/mL (≈ 2.14 µM)
MIC (Acinetobacter baumannii [35]): 1 µg/mL (≈ 2.14 µM)
MIC (Acinetobacter baumannii [36]): 1 µg/mL (≈ 2.14 µM)
MIC (Acinetobacter baumannii [37]): 2 µg/mL (≈ 4.28 µM)
MIC (Acinetobacter baumannii [38]): < 0.25 µg/mL
MIC (Acinetobacter baumannii [39]): < 0.25 µg/mL
MIC (Acinetobacter baumannii [40]): > 32 µg/mL
